Measured values taken from ChEMBL document CHEMBL1132973, “Design, synthesis, and antimicrobial activity of 6-O-substituted ketolides active against resistant respiratory tract pathogens” (2000).
Values after ≈ are worked out from the molar mass of the structure shown.

How the values were obtained:
Format in all cases: functional
[1] = system: Streptococcus pneumoniae; assay: In vitro antibacterial activity against Streptococcus pneumoniae strain 5649.
Procedure, shortened: (§1)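 MICs in µg/mL determined by agar dilution per NCCLS recommendations. Panel includes erythromycin-susceptible strains (S. aureus ATCC 6538P, S. pyogenes EES 61, S. pneumoniae ATCC 6303); ermA MLS_B-resistant S. aureus (A 5177 inducible, A 5278 constitutive); ermB strains (S. pyogenes 930, S. pneumoniae 5737); efflux strains (S. pyogenes PIU 2548 mefA, S. pneumoniae 5649 mefE); and β-lactamase-positive ampicillin-resistant H. influenzae DILL.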

[2] = system: Streptococcus pyogenes; assay: In vitro antibacterial activity against Streptococcus pyogenes strain 930.; procedure, shortened: as §1
[3] = system: Staphylococcus aureus; assay: In vitro antibacterial activity against Staphylococcus aureus strain A 5278.; procedure, shortened: as §1
[4] = system: Staphylococcus aureus; assay: In vitro antibacterial activity against Staphylococcus aureus strain A 5177.; procedure, shortened: as §1
[5] = system: Staphylococcus aureus; assay: In vitro antibacterial activity against Staphylococcus aureus strain ATCC 6538P.; procedure, shortened: as §1
[6] = system: Streptococcus pyogenes; assay: In vitro antibacterial activity against Streptococcus pyogenes strain EES 61.; procedure, shortened: as §1
[7] = system: Streptococcus pneumoniae; assay: In vitro antibacterial activity against Streptococcus pneumoniae strain 5737.; procedure, shortened: as §1
[8] = system: Haemophilus influenzae; assay: In vitro antibacterial activity against Haemophilus influenzae strain DILL.; procedure, shortened: as §1
[9] = system: Streptococcus pyogenes; assay: In vitro antibacterial activity against Streptococcus pyogenes strain PIU 2548.; procedure, shortened: as §1
[10] = system: Streptococcus pneumoniae; assay: In vitro antibacterial activity against Streptococcus pneumoniae strain ATCC 6303.; procedure, shortened: as §1
[11] = system: Staphylococcus aureus; assay: In vitro antibacterial activity against Staphylococcus aureus strain ATCC 6538P; procedure, shortened: as §1
[12] = system: Staphylococcus aureus; assay: (§2) In vivo antibacterial activity against Staphylococcus aureus strain 10649
Procedure, shortened: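 Mice were inoculated intravenously with a 100-fold LD50 of the organism, then dosed by oral gavage at 1 and 5 h post-inoculation across a dose range. Survival was monitored for 7 days. ED50 is the dose giving 50% survival of treated mice over the trial.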

[13] = system: Streptococcus pneumoniae; assay: (§3) In vivo antibacterial activity against Streptococcus pneumoniae strain 6396
[14] = system: Streptococcus pneumoniae; assay: as §3; remark: listed apart in the source
Procedure, shortened: (§4)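 Rat lung infection. Rats inoculated intratracheally with 0.5 mL bacterial suspension in 5% gastric hog mucin containing log 10⁶-10⁸ cfu. Dosed daily on days 1-3, starting 18 h post-inoculation. Lung bacterial burden measured by serial-dilution plating of lung homogenates on day 4. ED50, the dose giving a 2 log reduction versus vehicle-treated infected controls, was calculated from group means by linear regression.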

[15] = system: Streptococcus pneumoniae; assay: (§5) In vivo antibacterial activity against Streptococcus pneumoniae strain 6303; procedure, shortened: as §4
[16] = system: Streptococcus pneumoniae; assay: (§6) In vivo antibacterial activity against Streptococcus pneumoniae strain 5649; procedure, shortened: as §4
[17] = system: Streptococcus pneumoniae; assay: as §6; remark: listed apart in the source
[18] = system: Staphylococcus aureus; assay: as §2; remark: listed apart in the source
[19] = system: Streptococcus pneumoniae; assay: as §5; remark: listed apart in the source
[20] = system: Streptococcus pyogenes; assay: In vivo antibacterial activity against Streptococcus pyogenes strain C203

Row | Structure (SMILES) | MIC [1] | MIC [2] | MIC [3] | MIC [4] | MIC [5] | MIC [6] | MIC [7] | MIC [8] | MIC [9] | MIC [10] | further results
1 | CC[C@H]1OC(=O)[C@H](C)C(=O)[C@H](C)[C@@H](O[C@@H]2O[C@H](C)C[C@H](N(C)C)[C@H]2O)[C@](C)(OCC=Cc2cnc3ccccc3c2)C[C@@H](C)C(=O)[C@H](C)[C@H]2NC(=O)O[C@@]21C [CETHROMYCIN] | 0.25 mg/L (≈ 0.326 µM) | 1 mg/L (≈ 1.31 µM) | > 100 mg/L | 0.05 mg/L (≈ 0.0653 µM) | 0.05 mg/L (≈ 0.0653 µM) | 0.004 mg/L (≈ 0.00522 µM) | 0.25 mg/L (≈ 0.326 µM) | 2 mg/L (≈ 2.61 µM) | 0.125 mg/L (≈ 0.163 µM) | 0.004 mg/L (≈ 0.00522 µM) | 
2 | CC[C@H]1OC(=O)[C@H](C)C(=O)[C@H](C)[C@@H](O[C@@H]2O[C@H](C)C[C@H](N(C)C)[C@H]2O)[C@](C)(OC)C[C@@H](C)C(=O)[C@H](C)[C@H]2N(CCCCn3cnc(-c4cccnc4)c3)C(=O)O[C@]12C [TELITHROMYCIN] |  | 8 mg/L (≈ 9.85 µM) | > 100 mg/L |  |  | 0.004 mg/L (≈ 0.00493 µM) | 8 mg/L (≈ 9.85 µM) |  | 2 mg/L (≈ 2.46 µM) | 0.004 mg/L (≈ 0.00493 µM) | ED50 [12]: 12.5 mg/kg; MIC [13]: 0.125 mg/L (≈ 0.154 µM); ED50 [14]: 26.7 mg/kg; ED50 [15]: 34.1 mg/kg; ED50 [16]: 25.8 mg/kg; MIC [17]: 0.5 mg/L (≈ 0.616 µM); MIC [18]: 0.1 mg/L (≈ 0.123 µM); MIC [19]: 0.004 mg/L (≈ 0.00493 µM)
3 | CC[C@H]1OC(=O)[C@H](C)C(=O)[C@H](C)[C@@H](O[C@@H]2O[C@H](C)C[C@H](N(C)C)[C@H]2O)[C@](C)(OC/C=C/c2ccccc2)C[C@@H](C)C(=O)[C@H](C)[C@H]2NC(=O)O[C@@]21C | 0.25 mg/L (≈ 0.35 µM) | 64 mg/L (≈ 89.5 µM) | > 100 mg/L | 0.1 mg/L (≈ 0.14 µM) | 0.1 mg/L (≈ 0.14 µM) | 0.03 mg/L (≈ 0.042 µM) | 64 mg/L (≈ 89.5 µM) | 4 mg/L (≈ 5.6 µM) | 0.25 mg/L (≈ 0.35 µM) | 0.03 mg/L (≈ 0.042 µM) | 
4 | CC[C@H]1OC(=O)[C@H](C)[C@@H](O[C@H]2C[C@@](C)(OC)[C@@H](O)[C@H](C)O2)[C@H](C)[C@@H](O[C@@H]2O[C@H](C)C[C@H](N(C)C)[C@H]2O)[C@](C)(O)C[C@@H](C)CN(C)[C@H](C)[C@@H](O)[C@]1(C)O [AZITHROMYCIN] |  |  |  |  |  |  |  |  |  |  | ED50 [12]: 24.8 mg/kg; MIC [13]: > 128 mg/L; ED50 [14]: > 100 mg/kg; ED50 [20]: 6.1 mg/kg; MIC [20]: 0.06 mg/L (≈ 0.0801 µM); MIC ([20]; Streptococcus pyogenes, read-out: MIC): 0.06 mg/L (≈ 0.0801 µM); ED50 [16]: 78.7 mg/kg; MIC [17]: 16 mg/L (≈ 21.4 µM); MIC [18]: 0.78 mg/L (≈ 1.04 µM); MIC [19]: 0.12 mg/L (≈ 0.16 µM)
5 | CC[C@H]1OC(=O)[C@H](C)[C@@H](O[C@H]2C[C@@](C)(OC)[C@@H](O)[C@H](C)O2)[C@H](C)[C@@H](O[C@@H]2O[C@H](C)C[C@H](N(C)C)[C@H]2O)[C@](C)(O)C[C@@H](C)C(=O)[C@H](C)[C@@H](O)[C@]1(C)O [ERYTHROMYCIN] | 16 mg/L (≈ 21.8 µM) | > 128 mg/L | > 100 mg/L | 6.2 mg/L (≈ 8.45 µM) |  | 0.06 mg/L (≈ 0.0818 µM) | > 128 mg/L | 8 mg/L (≈ 10.9 µM) | 32 mg/L (≈ 43.6 µM) | 0.06 mg/L (≈ 0.0818 µM) | 

Second part, led by results:

Row | MIC [1] | MIC [2] | MIC [3] | MIC [4] | MIC [5] | MIC [6] | MIC [7] | MIC [8] | MIC [9] | MIC [10] | Structure (SMILES) | further results
6 | 8 mg/L (≈ 13 µM) | > 128 mg/L | > 100 mg/L | 50 mg/L (≈ 81.5 µM) |  |  | > 128 mg/L | > 128 mg/L | 32 mg/L (≈ 52.1 µM) | 4 mg/L (≈ 6.52 µM) | C=CCO[C@@]1(C)C[C@@H](C)C(=O)[C@H](C)[C@@H](O)[C@](C)(O)[C@@H](CC)OC(=O)[C@H](C)C(=O)[C@H](C)[C@H]1O[C@@H]1O[C@H](C)C[C@H](N(C)C)[C@H]1O | MIC [11]: 12.5 mg/L (≈ 20.4 µM)
7 | 0.25 mg/L (≈ 0.391 µM) | > 64 mg/L | > 100 mg/L | 1.56 mg/L (≈ 2.44 µM) | 0.78 mg/L (≈ 1.22 µM) | 0.25 mg/L (≈ 0.391 µM) | > 64 mg/L | 64 mg/L (≈ 100 µM) | 2 mg/L (≈ 3.13 µM) | 0.5 mg/L (≈ 0.783 µM) | C=CCO[C@@]1(C)C[C@@H](C)C(=O)[C@H](C)[C@H]2NC(=O)O[C@]2(C)[C@@H](CC)OC(=O)[C@H](C)C(=O)[C@H](C)[C@H]1O[C@@H]1O[C@H](C)C[C@H](N(C)C)[C@H]1O | 
8 | 2 mg/L (≈ 2.9 µM) | 64 mg/L (≈ 92.8 µM) | > 100 mg/L | 1.56 mg/L (≈ 2.26 µM) | 1.56 mg/L (≈ 2.26 µM) | 0.25 mg/L (≈ 0.362 µM) | 64 mg/L (≈ 92.8 µM) | 128 mg/L (≈ 186 µM) | 2 mg/L (≈ 2.9 µM) | 0.25 mg/L (≈ 0.362 µM) | CC[C@H]1OC(=O)[C@H](C)C(=O)[C@H](C)[C@@H](O[C@@H]2O[C@H](C)C[C@H](N(C)C)[C@H]2O)[C@](C)(OC/C=C/c2ccccc2)C[C@@H](C)C(=O)[C@H](C)[C@@H](O)[C@]1(C)O | 
9 | 0.25 mg/L (≈ 0.337 µM) | 100 mg/L (≈ 135 µM) | > 100 mg/L | 0.2 mg/L (≈ 0.27 µM) | 0.2 mg/L (≈ 0.27 µM) | 0.2 mg/L (≈ 0.27 µM) | 16 mg/L (≈ 21.6 µM) | 16 mg/L (≈ 21.6 µM) | 0.1 mg/L (≈ 0.135 µM) | 0.03 mg/L (≈ 0.0405 µM) | CC[C@H]1OC(=O)[C@H](C)C(=O)[C@H](C)[C@@H](O[C@@H]2O[C@H](C)C[C@H](N(C)C)[C@H]2O)[C@@](C)(OC/C=C/c2cnc3ccccc3c2)C[C@@H](C)C(=O)[C@H](C)[C@@H](O)[C@]1(C)O | 
